Laboratory results reported in ChEMBL document CHEMBL3351454, “Design, synthesis, antimicrobial evaluation and molecular docking studies of some new thiophene, pyrazole and pyridone derivatives bearing sulfisoxazole moiety” (2014).
In brackets after ≈: the same amount, converted by molar mass.

Experiments:
Type in all cases: functional
Streptococcus pneumoniae [1] = assay: Antimicrobial activity against Streptococcus pneumoniae RCMB 010010 assessed as inhibition zone at 5 mg/ml after 24 hrs; conditions: RCMB 010010, 24 h, read-out: IZ
Outline: (§1)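 Agar diffusion on nutrient agar seeded with 10^6 CFU/mL bacteria. Filter-paper disks were loaded with 100 µL of a 5 mg/mL compound solution in DMF, with a DMF-only control. Incubation was 37 °C for 24 h. Inhibition zone in mm (mean ± SD, triplicate plates) was measured beyond the 6 mm diameter.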

Aspergillus fumigatus [2] = assay: Antifungal activity against Aspergillus fumigatus RCMB 02568 assessed as absence of turbidity after 48 hrs; conditions: RCMB 02568, 48 h
Outline: (§2)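 Broth microdilution in Sabouraud liquid medium. DMF stocks at 1000 µg/mL were diluted in broth to give twofold serial dilutions over 500–0.007 µg/mL. Fungal inoculum was about 10^4 CFU/mL in 96-well plates, sealed and incubated at 25 °C for 48 h in a humid chamber. MIC was taken as the lowest concentration with no visible turbidity. DMF and uninoculated-medium controls were included.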

[3] = tested on: Staphylococcus epidermidis; assay: Antimicrobial activity against Staphylococcus epidermidis RCMB 010024 assessed as absence of turbidity after 24 hrs; conditions: RCMB 010024, 24 h
Outline: as §2, with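 “Müller–Hinton broth.” for “Sabouraud liquid medium.”, “Bacterial” for “Fungal”, “10^6” for “10^4”, “37” for “25”, “24” for “48”, “included. Only compounds giving zones >10 mm were tested.” for “included.”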

Klebsiella pneumoniae [4] = assay: Antimicrobial activity against Klebsiella pneumoniae RCMB 010093 assessed as absence of turbidity after 24 hrs; conditions: RCMB 010093, 24 h
Outline: as §2, with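 “Müller–Hinton broth.” for “Sabouraud liquid medium.”, “Bacterial” for “Fungal”, “10^6” for “10^4”, “37” for “25”, “24” for “48”, “included. Only compounds giving zones >10 mm were tested.” for “included.”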

Geotrichum candidum [5] = assay: Antifungal activity against Geotrichum candidum RCMB 05097 assessed as inhibition zone at 5 mg/ml after 48 hrs; conditions: RCMB 05097, 48 h, read-out: IZ
Outline: (§3)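 Disk diffusion on nutrient agar seeded with 10^4 CFU/mL fungus. Sterile filter-paper disks carried 100 µL of a 5 mg/mL DMF solution, and DMF alone served as control. Plates were incubated at 25 °C for 48 h. Mean inhibition zone in mm ± SD was read beyond the 6 mm diameter, in triplicate.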

[6] = tested on: Syncephalastrum racemosum; assay: Antifungal activity against Syncephalastrum racemosum RCMB 05922 assessed as inhibition zone at 5 mg/ml after 48 hrs; conditions: RCMB 05922, 48 h, read-out: IZ
Streptococcus pneumoniae [7] = assay: Antimicrobial activity against Streptococcus pneumoniae RCMB 010010 assessed as absence of turbidity after 24 hrs; conditions: RCMB 010010, 24 h
Outline: as §2, with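 “Müller–Hinton broth.” for “Sabouraud liquid medium.”, “Bacterial” for “Fungal”, “10^6” for “10^4”, “37” for “25”, “24” for “48”, “included. Only compounds giving zones >10 mm were tested.” for “included.”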

Aspergillus fumigatus [8] = assay: Antifungal activity against Aspergillus fumigatus RCMB 02568 assessed as inhibition zone at 5 mg/ml after 48 hrs; conditions: RCMB 02568, 48 h, read-out: IZ; outline: as §3
[9] = tested on: Staphylococcus epidermidis; assay: Antimicrobial activity against Staphylococcus epidermidis RCMB 010024 assessed as inhibition zone at 5 mg/ml after 24 hrs; conditions: RCMB 010024, 24 h, read-out: IZ; outline: as §1
Proteus vulgaris [10] = assay: Antimicrobial activity against Proteus vulgaris RCMB 010085 assessed as inhibition zone at 5 mg/ml after 24 hrs; conditions: RCMB 010085, 24 h, read-out: IZ; outline: as §1
Escherichia coli [11] = assay: Antimicrobial activity against Escherichia coli RCMB 010052 assessed as inhibition zone at 5 mg/ml after 24 hrs; conditions: RCMB 010052, 24 h, read-out: IZ; outline: as §1
Proteus vulgaris [12] = assay: Antimicrobial activity against Proteus vulgaris RCMB 010085 assessed as absence of turbidity after 24 hrs; conditions: RCMB 010085, 24 h
Outline: as §2, with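 “Müller–Hinton broth.” for “Sabouraud liquid medium.”, “Bacterial” for “Fungal”, “10^6” for “10^4”, “37” for “25”, “24” for “48”, “included. Only compounds giving zones >10 mm were tested.” for “included.”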

Bacillus subtilis [13] = assay: Antimicrobial activity against Bacillis subtilis RCMB 010067 assessed as absence of turbidity after 24 hrs; conditions: RCMB 010067, 24 h
Outline: as §2, with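 “Müller–Hinton broth.” for “Sabouraud liquid medium.”, “Bacterial” for “Fungal”, “10^6” for “10^4”, “37” for “25”, “24” for “48”, “included. Only compounds giving zones >10 mm were tested.” for “included.”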

Bacillus subtilis [14] = assay: Antimicrobial activity against Bacillis subtilis RCMB 010067 assessed as inhibition zone at 5 mg/ml after 24 hrs; conditions: RCMB 010067, 24 h, read-out: IZ; outline: as §1
Klebsiella pneumoniae [15] = assay: Antimicrobial activity against Klebsiella pneumoniae RCMB 010093 assessed as inhibition zone at 5 mg/ml after 24 hrs; conditions: RCMB 010093, 24 h, read-out: IZ; outline: as §1
[16] = tested on: Syncephalastrum racemosum; assay: Antifungal activity against Syncephalastrum racemosum RCMB 05922 assessed as absence of turbidity after 48 hrs; conditions: RCMB 05922, 48 h
Escherichia coli [17] = assay: Antimicrobial activity against Escherichia coli RCMB 010052 assessed as absence of turbidity after 24 hrs; conditions: RCMB 010052, 24 h
Outline: as §2, with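 “Müller–Hinton broth.” for “Sabouraud liquid medium.”, “Bacterial” for “Fungal”, “10^6” for “10^4”, “37” for “25”, “24” for “48”, “included. Only compounds giving zones >10 mm were tested.” for “included.”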

Geotrichum candidum [18] = assay: Antifungal activity against Geotrichum candidum RCMB 05097 assessed as absence of turbidity after 48 hrs; conditions: RCMB 05097, 48 h; outline: as §2

MIC (Aspergillus fumigatus [2]): 15.6 µg/mL (≈ 37 µM) | MIC [3]: 3.9 µg/mL (≈ 9.23 µM) | MIC (Klebsiella pneumoniae [4]): 0.49 µg/mL (≈ 1.16 µM) | MIC (Streptococcus pneumoniae [7]): 7.81 µg/mL (≈ 18.5 µM) | MIC (Proteus vulgaris [12]): 7.81 µg/mL (≈ 18.5 µM) | MIC (Bacillus subtilis [13]): 1.95 µg/mL (≈ 4.62 µM) | MIC [16]: 7.81 µg/mL (≈ 18.5 µM) | MIC (Escherichia coli [17]): 1.95 µg/mL (≈ 4.62 µM) | MIC (Geotrichum candidum [18]): 0.98 µg/mL (≈ 2.32 µM)
Structure (SMILES): Cc1noc(NS(=O)(=O)c2ccc(NC(=O)/C(C#N)=C/c3ccccc3)cc2)c1C
zone of inhibition at 5000 µg/mL (Streptococcus pneumoniae [1]): 18.4 mm | zone of inhibition at 5000 µg/mL (Geotrichum candidum [5]): 20.9 mm | zone of inhibition at 5000 µg/mL [6]: 18.8 mm | zone of inhibition at 5000 µg/mL (Aspergillus fumigatus [8]): 17.1 mm | zone of inhibition at 5000 µg/mL [9]: 19.1 mm | zone of inhibition at 5000 µg/mL (Proteus vulgaris [10]): 18 mm | zone of inhibition at 5000 µg/mL (Escherichia coli [11]): 20.6 mm | zone of inhibition at 5000 µg/mL (Bacillus subtilis [14]): 20.3 mm | zone of inhibition at 5000 µg/mL (Klebsiella pneumoniae [15]): 21.9 mm
